Screening data from PubChem BioAssay.
Only some compounds are listed: those with a hit (about 1.8% of all), similar ones and a draw of the others.
M4 antag: antagonists of human muscarinic M4 receptor (CHRM4); CHO-hM4 cells, ACh EC80, Fluo-8 calcium fluorescence; P08173; actives 0.73% (n = 360,000); inhibition, % at 3 µM; AID 624125;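 active means inhibition above its plate's cutoff, the mean inhibition of sample wells plus 3 SD, cut at about 27% in these data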
Target sequence (P08173 whole entry, looked up): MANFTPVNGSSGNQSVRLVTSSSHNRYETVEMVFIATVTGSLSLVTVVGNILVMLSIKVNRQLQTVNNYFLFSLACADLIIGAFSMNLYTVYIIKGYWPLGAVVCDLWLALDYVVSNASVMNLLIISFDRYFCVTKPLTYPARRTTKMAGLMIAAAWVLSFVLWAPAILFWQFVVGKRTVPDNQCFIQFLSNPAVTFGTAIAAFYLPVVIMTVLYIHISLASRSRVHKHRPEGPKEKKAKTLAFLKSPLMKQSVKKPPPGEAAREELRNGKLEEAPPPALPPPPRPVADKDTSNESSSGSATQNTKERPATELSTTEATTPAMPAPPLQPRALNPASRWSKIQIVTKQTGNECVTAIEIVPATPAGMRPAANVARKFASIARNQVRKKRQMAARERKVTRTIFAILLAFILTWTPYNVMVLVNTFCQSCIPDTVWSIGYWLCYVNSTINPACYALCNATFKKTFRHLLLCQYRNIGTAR
CHRM5 agonist: agonists of human muscarinic M5 receptor (CHRM5); P08912; CHO-K1 hM5 cells, Fluo-8 calcium fluorescence; 0% DMSO wells, 100% maximal acetylcholine response; activation, % at 3 µM; actives 0.19% (n = 360,000); AID 624037;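 active means activation above the run's mean over test compounds plus 3 SD, cut at about 23% in these data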;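 further: signal is peak over basal fluorescence ratio across the kinetic read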
CHRM4 agonist: agonists of human muscarinic M4 receptor (CHRM4); actives 0.14% (n = 360,000); P08173; AID 624127; activation, % at 3 µM; CHO-K1 hM4/Gqi5, Fluo-8 calcium fluorescence; vehicle 0%, full acetylcholine response 100%;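 active means activation above the run mean over all test wells plus 3 SD, cut at about 32% in these data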;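 further: peak over basal fluorescence ratio per well then scaled between controls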
CHRM5 PAM: potentiates acetylcholine response at human M5 receptor; P08912; CHO-K1 hM5, Fluo-8 calcium, ACh EC20 PAM; 0% = ACh EC20, 100% = ACh EC100; activation, % at 3 µM; actives 0.3% (n = 360,000);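 active means activation above the run cutoff, the mean activation of all test compounds plus 3 SD, cut at about 18% in these data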
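Assay system – human M5 receptor in CHO-K1 cells · Read-out – % activation, ACh-normalized · Technique – Fluo-8 calcium fluorescence · Dosing – single-point, 3 µM nominal · Incubation – Fluo-8 loading 80 min at 37 °C plus 30 min room temperature · Repeats – singlicate, one well per test compound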
CHRM4 PAM: potentiates acetylcholine response at human M4 receptor | P08173 | CHO-K1 hM4/Gqi5, Fluo-8 calcium fluorescence, ACh EC20; 0% = ACh EC20, 100% = maximal ACh | activation, % at 3 µM | actives 0.4% (n = 360,000) | AID 624126;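 active means activation above its plate's cutoff, the mean activation of sample wells plus 3 SD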
CHRM5 antagonist: blocks acetylcholine activation of human M5 receptor; CHO-hM5 cells, Fluo-8 calcium fluorescence, ACh EC80; inhibition, % at 3 µM; actives 0.59% (n = 360,000); AID 624040;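 active means inhibition above a per-plate cutoff, the mean of that plate's test compounds plus 3 SD, cut at about 27% in these data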
Each line names hits and unclear results; the compound was inactive in the other large screens; ! = a repeat was not active.

CCc1nc2ccc(Br)cc2c(=O)n1-c1ccccc1C(F)(F)F	none
COc1ccc(C(=O)C2CCCN(CC3CCCCC3)C2)cc1OC (stereo not drawn)	M4 antag 34
Cc1ccsc1C(=O)C1CCCN(Cc2cnc(N3CCCC3)s2)C1 (stereo not drawn)	none
COc1ccc2nc(-c3ccc(CN4CCC(n5c(=O)[nH]c6ccccc65)CC4)cc3)c(-c3ccccc3)nc2c1	none
O=[N+]([O-])c1ccc(N2CCCNCC2)c2ncccc12	M4 antag 27, CHRM5 antagonist 29
CCC1CCC(C)N(N=O)C1 (stereo not drawn)	none
CC(C)[N+]12CCC(CC1)C(C(O)(c1ccccc1)c1ccccc1)C2 (stereo not drawn)	M4 antag 54, CHRM5 antagonist 43
O=[N+]([O-])c1ccc(N2CCCCC2)c2ncccc12	none
N#CC1c2ccccc2-n2nncc2CN1C(=O)CCc1ccccc1 (stereo not drawn)	none
CC1([N+](=O)[O-])COP(=O)(Nc2cccc(F)c2)OC1 (stereo not drawn)	none
C=CCn1c(O)c(C=NC2CCN(Cc3ccccc3)CC2)c(=O)[nH]c1=O	CHRM4 PAM 12
CC1=C(O)C(=O)C=C2C1=CC=C1C2(C)CCC2(C)C3CC(C)(C(=O)O)CCC3(C)CCC12C (stereo not drawn)	M4 antag 91, CHRM5 antagonist 37
Cc1cc(Cl)ccc1C(=O)C1CCCN(C2CCSCC2)C1 (stereo not drawn)	M4 antag 33
CC(C)C[C@@H]1COc2cccc(N3CCN(C)CC3)c2S(=O)(=O)N1	M4 antag 71, CHRM5 antagonist 99
N#CC(C#N)=NNc1ccc(-n2ccc(C(F)(F)F)n2)cc1	CHRM5 antagonist 30.1
CC(=O)Nc1cccc([As](=O)(c2cccc(NC(C)=O)c2)c2cccc(NC(C)=O)c2)c1	none
O=c1ccc2cc(O[C@@H]3O[C@H](CO)[C@@H](O)[C@H](O)[C@H]3O)c(O)cc2o1	none
COc1ccc(OC)c([C@@H](O)[C@H](C)NC(C)(C)C)c1	M4 antag 50.5
O=[N+]([O-])c1ccc(N2CCCCCC2)c2nonc12	M4 antag 38, CHRM5 agonist 545, CHRM4 agonist 144, CHRM5 antagonist 58
O=C1CC(N2CCC(n3c(=O)[nH]c4ccccc43)CC2)C(=O)N1Cc1ccccc1 (stereo not drawn)	none
O=c1[nH]c2ccccc2n1C1CCN(Cc2ccc(-c3nc4ccc(F)cc4nc3-c3ccccc3)cc2)CC1	none
COc1cc2nc(CN3CC=C(c4ccccc4)CC3)[nH]c(=O)c2cc1OC	none
Cc1ccc2nc(-c3ccc(CN4CCC(n5c(=O)[nH]c6ccccc65)CC4)cc3)c(-c3ccccc3)nc2c1	CHRM5 agonist 26.8
CC(C)(C)NC(=O)C1CC2CCCCC2CN1 (stereo not drawn)	none
CCC1(C)OC(c2ccccc2)=C/C(=C/C=C2C(=O)NC(=O)NC2=O)O1 (stereo not drawn)	CHRM5 agonist 61.4
CCC1(CC)COP(=O)(OCC(Cl)CCl)OC1 (stereo not drawn)	none
CN(C)CCN=Cc1c(O)n(-c2cccc3ccccc23)c(=O)[nH]c1=O	none
O=c1[nH]c2ccccc2n1C1CCN(Cc2ccc(-c3[nH]c4cc5ncnc5cc4nc3-c3ccccc3)cc2)CC1	CHRM5 agonist 67
C[n+]1ccc(-c2cc[n+](C)cc2)cc1	CHRM5 agonist 61.0!
CN1CN(c2cccc([N+](=O)[O-])c2)CN=C1N[N+](=O)[O-]	none
O=C1NC(=O)C(Nc2ccccc2)C(=O)N1	none
COc1ccc(C(=O)C2CCCN(C3CSCCSC3)C2)cc1OC (stereo not drawn)	M4 antag 38.8
O=C(c1ccc(Cl)cc1)C1CCCN(C2CCSCC2)C1 (stereo not drawn)	M4 antag 36.9, CHRM5 antagonist 27.4
COc1ccc(-c2ccc3c(c2)CN(C(=O)CCc2ccccc2)Cc2cnnn2-3)cc1	none
O=c1[nH]c2ccccc2n1C1CCN(Cc2ccc(-c3nc4ccccc4nc3-c3ccccc3)cc2)CC1	CHRM5 agonist 32.5
COc1ccc(CNCCc2c(C)[nH]c3ccc(OC(F)(F)F)cc23)c(OC)c1	M4 antag 29, CHRM4 agonist 40, CHRM5 antagonist 32
CC(C)C(=O)c1cn(Cc2ccccc2C#N)c2ccccc12	none
Cc1c(NS(=O)(=O)c2ccccc2)ccc([N+](=O)[O-])c1Cl	none
O=C(CCCN1CCC(n2c(=O)[nH]c3ccccc32)CC1)c1ccc(F)cc1	M4 antag 27
C[N+](C)(C)CC1CCCC(C[N+](C)(C)C)C1=O (stereo not drawn)	none
CN(C)[C@@H]1C(=O)C(C(N)=O)=C(O)[C@@]2(O)C(=O)C3=C(O)c4c(O)cccc4[C@@](C)(O)C3[C@H](O)C12 (stereo partly drawn)	M4 antag 49!
COc1ccc(N2CC2c2ccncc2)cc1 (stereo not drawn)	none
OC(Cn1c2ccccc2c2ccccc21)C[n+]1cccc2ccccc21 (stereo not drawn)	M4 antag 40.5, CHRM5 antagonist 58.2
CCCc1nc2ccc(Br)cc2c(=O)n1-c1ccc([N+](=O)[O-])c(C(F)(F)F)c1	CHRM5 antagonist 27.2
CCCCCC[N+](=O)[O-]	none
CCN1C(=O)CC(c2cccnc2)=Nc2ccccc21	CHRM5 PAM 19.3
C[N+](C)(N)CCOC(=O)C(O)(c1ccccc1)C1CCCCC1 (stereo not drawn)	M4 antag 99.5, CHRM5 antagonist 99.5
O=[N+]([O-])c1ccc(-[n+]2c(-c3ccccc3)cc(-c3ccccc3)cc2-c2ccccc2)cc1	M4 antag 39.6
CS(=O)(=O)c1ccc(C2=C(CNC(=O)c3nccs3)[C@H]3CC[C@@H](C2)N3CCOc2ccccc2)cc1	M4 antag 48.7
c1ccc(C2(NC3=NCCO3)CCCCC2)cc1	none
CC1([N+](=O)[O-])COP(=O)(Nc2cccc(Cl)c2)OC1 (stereo not drawn)	none
CC(=O)c1cn(Cc2ccccc2C#N)c2ccccc12	M4 antag 28.8, CHRM5 antagonist 37.1
O=C(COC(=O)Cc1ccccc1)NC(=O)NC1CCCCC1	none
c1ccc2c(CN3CCCCCCC3)c[nH]c2c1	M4 antag 31.7
CCC(C(=O)N1C[C@H]2C[C@@H](C1)c1cccc(=O)n1C2)c1ccccc1 (stereo partly drawn)	none
